# Key:
# [1] = molecular target: T1, Transketolase (Homo sapiens, UniProt P29401); test: Inhibition of apo-transketolase
# T1 sequence (P29401 whole entry): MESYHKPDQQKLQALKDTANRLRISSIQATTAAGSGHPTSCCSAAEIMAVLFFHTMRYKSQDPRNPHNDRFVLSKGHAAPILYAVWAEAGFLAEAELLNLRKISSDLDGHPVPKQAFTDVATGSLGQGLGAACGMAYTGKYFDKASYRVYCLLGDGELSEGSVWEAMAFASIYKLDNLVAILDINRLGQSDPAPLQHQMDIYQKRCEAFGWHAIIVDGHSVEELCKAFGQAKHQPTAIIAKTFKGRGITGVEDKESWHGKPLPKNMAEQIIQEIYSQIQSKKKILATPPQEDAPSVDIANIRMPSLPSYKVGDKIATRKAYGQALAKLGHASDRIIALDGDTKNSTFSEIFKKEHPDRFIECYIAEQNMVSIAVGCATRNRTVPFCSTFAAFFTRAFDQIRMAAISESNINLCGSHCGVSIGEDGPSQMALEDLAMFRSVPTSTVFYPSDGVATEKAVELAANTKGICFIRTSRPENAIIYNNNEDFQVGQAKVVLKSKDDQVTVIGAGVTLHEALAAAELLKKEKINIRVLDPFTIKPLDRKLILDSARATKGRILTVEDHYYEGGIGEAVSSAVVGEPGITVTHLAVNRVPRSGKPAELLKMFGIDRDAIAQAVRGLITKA
# [2] = molecular target: T1, Transketolase; test: Inhibition of transketolase in human HCT116 cells; assay type: cell-based, HCT-116
# In short: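 Cellular TK assay in human colon cancer HCT-116 cells, run in triplicate. EC50 reported as the average, with data within 4-fold of the mean.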
# [3] = molecular target: T1, Transketolase; test: Inhibition of apo-transketolase by coupled TPPK/Apo-TK enzymatic assay
# In short: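 Each compound was first checked for pyrophosphorylation by TPPK, with thiamine as the control substrate; pyrophosphorylation was scored relative to thiamine. Compounds were then tested for competition with TPP in inhibiting TK activity. Kd is the average of at least three experiments, with data within 2-fold of the mean.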
SMILES,Kd [1] [µM],EC50 [2] [µM],Kd [3] [µM]
CC(=O)Nc1ncc(Cc2csc(CCO)c2C)c(N)n1,1.1,6.3,0.003
Cc1c(Cc2cnc(N)nc2N)csc1CCO,2.2,8.5,–
Cc1c(Cc2cnc(-c3ccccc3)nc2N)csc1CCO,> 500,> 10,0.23
Cc1c(Cc2cnc(C(C)C)nc2N)csc1CCO,> 500,2.6,0.064
Cc1c(Cc2cnc(C3CC3)nc2N)csc1CCO,> 500,0.66,0.06
Cc1ncc(Cc2[nH]nc(CCO)c2C)c(N)n1,–,17,–
Cc1ncc(Cc2nn(C)c(CCO)c2C)c(N)n1,–,4.7,–
Cc1ncc(Cc2c(C)c(CCO)nn2C)c(N)n1,–,1.1,–
Cc1c(Cc2cncnc2N)csc1CCO,> 100,52,–
Cc1c(Cc2cnc(C(F)(F)F)nc2N)csc1CCO,–,25,0.063

# More lines, now with the values ahead:
Kd [1] [µM],EC50 [2] [µM],Kd [3] [µM],SMILES
> 500,3.24,–,Cc1ccc(Cn2c(C)c(CCO)sc2=O)c(N)n1
0.016,–,–,Cc1ncc(Cn2c(C)c(CCO[P@@](=O)(O)OP(=O)(O)O)sc2=O)c(N)n1
18,1.2,0.012,Cc1ncc(Cc2csc(CCO)c2C)c(N)n1 [3-DEAZATHIAMINE]
6800,–,–,Cc1ncc(C[n+]2csc(CCO)c2C)c(N)n1 [THIAMINE ION]
34,2.71,–,Cc1ncc(Cn2c(C)c(CCO)sc2=O)c(N)n1 [THIAMINE THIAZOLONE]
